According to ChEMBL document CHEMBL1155356, “Design, synthesis, and structure-activity relationship of novel orally efficacious pyrazole/sulfonamide based dihydroquinoline gamma-secretase inhibitors” (Bioorg Med Chem Lett, 2009):
pIC50: −log10 of the molar value.

Columns and labels:
[1] = test system: Mus musculus; assay: Reduction of cortical abeta40 level in FVB mouse at 3 mg/kg, po after 3 hrs; format: functional; design: scale not given: the % may be the effect or the level left
[2] = Solubility in HBSS buffer at 20 mM at pH 7.4 after 1 hr; format: physicochemical
How it was run: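 20 mM DMSO stocks serially diluted in DMSO, then diluted 1:200 into HBSS pH 7.4. After 1 h incubation, plates read on a solubility scanner.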

[3] = test system: Mus musculus; assay: Reduction of cortical abeta40 level in FVB mouse at 30 mg/kg, po after 3 hrs; format: functional; design: scale not given: the % may be the effect or the level left
[4] = Oxidative metabolic stability in human liver microsomes at 1 uM after 30 mins in presence of 1 mM NADPH; format: ADME, Microsome; settings: liver microsomes, read-out: Stability
How it was run: (§1)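 Oxidative stability: compound at 1 µM incubated 30 min at 37 °C in phosphate buffer with liver microsomes (0.5 mg/ml protein) plus 1 mM NADPH. Percent parent remaining reported. Human or mouse microsomes per line.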

[5] = Oxidative metabolic stability in mouse liver microsomes at 1 uM after 30 mins in presence of 1 mM NADPH; format: ADME, Microsome; settings: liver microsomes, read-out: Stability; how it was run: as §1
[6] = Metabolic stability in human liver microsomes at 2 uM after 30 mins in presence of 1 mM UDPGA; format: ADME, Microsome; settings: read-out: Stability
How it was run: (§2)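 Glucuronidation stability: 2 µM compound incubated 30 min at 37 °C in phosphate buffer with liver microsomes (0.5 mg protein), 1 mM UDPGA, 100 mM MgCl2 and 25 µg/mL alamethicin. Read-out is percent parent compound remaining. Human or mouse microsomes per line.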

[7] = Metabolic stability in mouse liver microsomes at 2 uM after 30 mins in presence of 1 mM UDPGA; format: ADME, Microsome; settings: read-out: Stability; how it was run: as §2
[8] = biological target: Gamma-secretase; assay: Inhibition of Gamma-secretase in human IMR-32 cells after 2 hrs by ELISA assay; format: cell-based
How it was run: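 γ-Secretase came from IMR-32 cell membranes, and compound was first diluted in DMSO. Reaction at 37 °C was started with MBPC-125 Swedish substrate, run for 2 h, then stopped with SDS. Cleaved substrate was measured by Aβ40-specific ELISA. Values are means of three experiments.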

[9] = Apparent permeability from apical to basolateral side in MDCK2 cells at 5 uM after 120 mins; format: ADME, cell-based, Canis lupus familiaris, MDCK-II; settings: dog, MDCK
How it was run: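 Compound at 5 µM in mHBSS pH 7.4 applied to MDCK II cell monolayers for 120 min at 37 °C. Apical and basolateral chambers sampled and analysed by LC/MS/MS.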

**Q.** Which Activity [1] does the source give for `C[C@@H]1c2c[nH]nc2-c2cc(F)ccc2N1S(=O)(=O)c1ccc(Cl)cc1` here?
**A.** The Activity was 7%.

**Q.** And the solubility at 1 h [2]?
**A.** Its solubility at 1 h is > 100 µM.

**Q.** And the Activity [3]?
**A.** Its Activity is 37%.

**Q.** And the remaining at 0.5 h, 1 µM [4]?
**A.** The remaining at 0.5 h, 1 µM was 1%.

**Q.** What about the remaining at 0.5 h, 1 µM [5] of the same compound?
**A.** Its remaining at 0.5 h, 1 µM is 7%.

**Q.** What about the remaining at 0.5 h, 2 µM [6] of the same compound?
**A.** Its remaining at 0.5 h, 2 µM is 77%.

**Q.** What about the remaining at 0.5 h, 2 µM [7] of the same compound?
**A.** Its remaining at 0.5 h, 2 µM is 91%.

**Q.** And the pIC50 [8]?
**A.** Its pIC50 is 9.21.

**Q.** What about the Papp A→B at 2 h, 5 µM [9] of the same compound?
**A.** Its Papp A→B at 2 h, 5 µM is 19.8 ×10⁻⁶ cm/s.
